Test results taken from ChEMBL document CHEMBL4706704, “Potential of substituted quinazolines to interact with multiple targets in the treatment of cancer” (Bioorg Med Chem, 2021).

Columns and labels:
[1] = Induction of microtubule depolymerization in rat A10 cells incubated for over night by immunofluorescence method; type: cell-based
Outline: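 Rat A-10 cells were exposed overnight, fixed in cold methanol and stained for microtubules by indirect immunofluorescence with a β-tubulin antibody.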

MDA-MB-435 = assay: Antiproliferative activity against human MDA-MB-435 cells assessed as reduction in cell viability by Sulforhodamine B assay; type: functional, cell-based
Outline: (§1)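 SRB proliferation/cytotoxicity assay; parental lines obtained from ATCC. The HeLa WT-βIII line was generated as described in earlier work. IC50 is the average of at least 3 independent experiments, each run with triplicate points.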

[2] = Resistant index, ratio of IC50 for cytotoxicity against human HeLa cells expressing WT-beta3 to IC50 for cytotoxicity against human HeLa cells; type: functional
SK-OV-3 [3] = assay: Cytotoxicity against human SK-OV-3 cells over expressing MDR1-6/6 assessed as reduction in cell viability by Sulforhodamine B assay; type: functional, cell-based
Outline: (§2)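 SRB assay for antiproliferative/cytotoxic effect. HeLa WT-βIII and SK-OV-3-MDR1-6/6 lines were generated as described earlier and run alongside their parental lines.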

SK-OV-3 [4] = assay: Cytotoxicity against human SK-OV-3 cells assessed as reduction in cell viability by Sulforhodamine B assay; type: functional, cell-based; outline: as §1
HeLa [5] = assay: Cytotoxicity against human HeLa cells assessed as reduction in cell viability by Sulforhodamine B assay; type: functional, cell-based; outline: as §2
[6] = Resistant index, ratio of IC50 for cytotoxicity against human SK-OV-3 cells over expressing MDR1-6/6 cells to IC50 for cytotoxicity against human SK-OV-3 cells; type: functional
HeLa [7] = assay: Cytotoxicity against human HeLa cells over expressing WT-beta3 assessed as reduction in cell viability by Sulforhodamine B assay; type: functional, cell-based; outline: as §1
[8] = Ratio of EC50 for induction of microtubule depolymerization in rat A10 cells to IC50 for antiproliferative activity against human MDA-MB-435 cells
[9] = target: T1, Epidermal growth factor receptor (Homo sapiens, UniProt P00533); assay: Inhibition of EGFR in human A431 cells preincubated for 60 mins followed by EGF stimulation and measured after 10 mins by ELISA; type: cell-based, A-431
T1 sequence (P00533 whole entry): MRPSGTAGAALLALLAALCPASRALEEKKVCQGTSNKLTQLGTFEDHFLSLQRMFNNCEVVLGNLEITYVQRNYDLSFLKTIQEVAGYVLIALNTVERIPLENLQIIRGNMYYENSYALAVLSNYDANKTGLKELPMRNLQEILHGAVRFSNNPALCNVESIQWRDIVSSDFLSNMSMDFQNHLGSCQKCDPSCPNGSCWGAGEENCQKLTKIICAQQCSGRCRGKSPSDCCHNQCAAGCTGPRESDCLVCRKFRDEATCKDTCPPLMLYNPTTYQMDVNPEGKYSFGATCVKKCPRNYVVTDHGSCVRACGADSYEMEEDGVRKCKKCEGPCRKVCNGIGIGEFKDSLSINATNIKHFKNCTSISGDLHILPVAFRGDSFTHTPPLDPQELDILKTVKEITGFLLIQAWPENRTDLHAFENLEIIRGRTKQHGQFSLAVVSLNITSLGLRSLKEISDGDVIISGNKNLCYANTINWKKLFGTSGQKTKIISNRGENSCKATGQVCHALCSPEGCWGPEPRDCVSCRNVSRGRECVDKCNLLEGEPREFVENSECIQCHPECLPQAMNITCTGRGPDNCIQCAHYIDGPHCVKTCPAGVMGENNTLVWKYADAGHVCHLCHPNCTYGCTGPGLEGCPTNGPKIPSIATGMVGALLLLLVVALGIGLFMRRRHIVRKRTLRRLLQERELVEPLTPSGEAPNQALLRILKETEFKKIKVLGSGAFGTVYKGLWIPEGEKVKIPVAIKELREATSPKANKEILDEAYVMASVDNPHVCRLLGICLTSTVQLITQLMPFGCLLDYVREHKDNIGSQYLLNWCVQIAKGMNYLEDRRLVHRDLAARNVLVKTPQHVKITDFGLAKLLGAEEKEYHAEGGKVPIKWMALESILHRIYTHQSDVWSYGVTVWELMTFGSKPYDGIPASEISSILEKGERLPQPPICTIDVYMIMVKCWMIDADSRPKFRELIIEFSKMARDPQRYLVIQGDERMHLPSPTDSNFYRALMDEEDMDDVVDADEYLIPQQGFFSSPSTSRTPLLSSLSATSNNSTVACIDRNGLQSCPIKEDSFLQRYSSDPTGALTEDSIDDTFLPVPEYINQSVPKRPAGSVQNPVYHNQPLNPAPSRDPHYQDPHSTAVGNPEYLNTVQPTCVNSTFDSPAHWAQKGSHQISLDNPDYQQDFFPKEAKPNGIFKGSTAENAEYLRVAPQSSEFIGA

[10] = target: T2, Vascular endothelial growth factor receptor 2 (Homo sapiens, UniProt P35968); assay: Inhibition of VEGFR2 in human U251 cells preincubated for 60 mins followed by VEGF stimulation and measured after 10 mins by ELISA; type: cell-based, U-251
T2 sequence (P35968 whole entry): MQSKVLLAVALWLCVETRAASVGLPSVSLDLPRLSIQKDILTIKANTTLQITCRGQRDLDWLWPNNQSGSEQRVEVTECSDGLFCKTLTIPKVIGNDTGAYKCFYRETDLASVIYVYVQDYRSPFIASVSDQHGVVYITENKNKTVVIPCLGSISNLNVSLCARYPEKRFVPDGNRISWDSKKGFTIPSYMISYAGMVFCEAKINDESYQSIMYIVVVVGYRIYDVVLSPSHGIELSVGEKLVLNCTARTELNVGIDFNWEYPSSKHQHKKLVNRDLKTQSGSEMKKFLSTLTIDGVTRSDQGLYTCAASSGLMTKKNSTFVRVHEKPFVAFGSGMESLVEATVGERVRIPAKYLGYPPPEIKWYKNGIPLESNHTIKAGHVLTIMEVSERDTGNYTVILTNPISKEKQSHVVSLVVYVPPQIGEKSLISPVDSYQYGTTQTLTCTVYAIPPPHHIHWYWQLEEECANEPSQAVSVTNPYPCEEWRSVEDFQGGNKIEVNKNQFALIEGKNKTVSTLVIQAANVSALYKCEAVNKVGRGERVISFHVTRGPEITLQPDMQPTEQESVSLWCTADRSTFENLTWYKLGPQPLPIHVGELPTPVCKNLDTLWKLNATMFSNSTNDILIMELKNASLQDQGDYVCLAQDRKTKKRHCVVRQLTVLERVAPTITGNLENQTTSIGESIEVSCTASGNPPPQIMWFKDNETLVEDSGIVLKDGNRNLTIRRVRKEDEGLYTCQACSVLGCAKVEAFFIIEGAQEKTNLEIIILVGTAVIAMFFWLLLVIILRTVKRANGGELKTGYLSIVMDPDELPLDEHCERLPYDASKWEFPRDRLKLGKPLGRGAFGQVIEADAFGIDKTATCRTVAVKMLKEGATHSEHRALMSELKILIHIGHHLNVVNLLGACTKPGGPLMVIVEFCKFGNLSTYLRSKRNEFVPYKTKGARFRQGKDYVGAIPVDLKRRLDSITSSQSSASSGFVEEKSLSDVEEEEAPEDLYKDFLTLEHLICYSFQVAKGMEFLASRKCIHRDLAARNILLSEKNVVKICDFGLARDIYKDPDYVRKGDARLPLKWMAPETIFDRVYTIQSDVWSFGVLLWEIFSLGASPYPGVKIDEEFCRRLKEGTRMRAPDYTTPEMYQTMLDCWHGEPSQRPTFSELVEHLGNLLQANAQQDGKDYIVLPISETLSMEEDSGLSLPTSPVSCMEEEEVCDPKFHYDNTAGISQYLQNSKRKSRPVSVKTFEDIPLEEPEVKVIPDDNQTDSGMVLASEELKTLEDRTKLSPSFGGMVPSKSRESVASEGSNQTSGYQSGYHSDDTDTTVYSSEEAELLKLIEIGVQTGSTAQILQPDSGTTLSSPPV

Bos taurus [11] = species on record: Bos taurus; assay: Displacement of [3H]-colchicine from bovine brain tubulin at 5 uM after 10 mins by DEAE-cellulose filter method relative to control; type: tissue-based
Outline: (§3)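 Tubulin 0.1 mg/mL (1.0 μM) incubated at 37 °C with 5.0 μM [3H]colchicine and inhibitor at 1.0 or 5.0 μM.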

[12] = target: T3, Platelet-derived growth factor receptor beta (Homo sapiens, UniProt P09619); assay: Inhibition of PDGFRbeta in human SH-SY5Y cells preincubated for 60 mins followed by PDGF stimulation and measured after 10 mins by ELISA; type: cell-based
T3 sequence (P09619 whole entry): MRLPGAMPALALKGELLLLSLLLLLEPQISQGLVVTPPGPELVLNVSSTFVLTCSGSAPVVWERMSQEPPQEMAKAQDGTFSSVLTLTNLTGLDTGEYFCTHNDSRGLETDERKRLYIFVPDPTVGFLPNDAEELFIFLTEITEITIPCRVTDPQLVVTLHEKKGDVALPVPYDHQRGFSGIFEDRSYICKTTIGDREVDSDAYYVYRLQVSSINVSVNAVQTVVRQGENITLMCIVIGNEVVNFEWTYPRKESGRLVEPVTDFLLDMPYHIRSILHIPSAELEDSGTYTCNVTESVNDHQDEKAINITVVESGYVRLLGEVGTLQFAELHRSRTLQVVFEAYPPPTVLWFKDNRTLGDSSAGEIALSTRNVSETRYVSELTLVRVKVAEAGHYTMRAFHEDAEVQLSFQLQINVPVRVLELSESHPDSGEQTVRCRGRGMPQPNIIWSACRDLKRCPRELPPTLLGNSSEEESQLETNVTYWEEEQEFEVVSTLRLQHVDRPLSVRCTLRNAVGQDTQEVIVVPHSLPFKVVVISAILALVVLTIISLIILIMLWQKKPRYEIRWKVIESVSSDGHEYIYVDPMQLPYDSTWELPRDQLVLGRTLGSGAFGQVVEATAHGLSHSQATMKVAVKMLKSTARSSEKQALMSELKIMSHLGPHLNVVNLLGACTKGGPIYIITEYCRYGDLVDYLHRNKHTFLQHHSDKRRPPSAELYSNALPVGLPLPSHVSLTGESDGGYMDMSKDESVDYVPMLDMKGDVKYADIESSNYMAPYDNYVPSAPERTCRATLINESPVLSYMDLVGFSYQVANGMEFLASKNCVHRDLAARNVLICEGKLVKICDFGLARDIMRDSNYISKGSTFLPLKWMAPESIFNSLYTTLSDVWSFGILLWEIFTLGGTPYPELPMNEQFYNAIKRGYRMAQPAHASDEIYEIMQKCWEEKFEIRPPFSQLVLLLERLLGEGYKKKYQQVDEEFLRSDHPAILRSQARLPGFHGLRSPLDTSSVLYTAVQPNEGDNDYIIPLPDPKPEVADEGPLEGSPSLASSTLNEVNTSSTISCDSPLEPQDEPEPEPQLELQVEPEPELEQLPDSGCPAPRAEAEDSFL

A-431 = assay: Cytotoxicity against human A-431 cells assessed as reduction in cell viability by Sulforhodamine B assay; type: functional, cell-based
Bos taurus [13] = species on record: Bos taurus; assay: Displacement of [3H]-colchicine from bovine brain tubulin at 1 uM after 10 mins by DEAE-cellulose filter method relative to control; type: tissue-based; outline: as §3
U-251 = assay: Cytotoxicity against human U-251 cells assessed as reduction in cell viability by Sulforhodamine B assay; type: functional, cell-based
Chorioallantoic membrane [14] = assay: Antiangiogenic activity in Leghorn chicken fertilized egg chorioallantoic membrane assessed as reduction in VEGF/bFGF stimulated neovascularization after 40 hrs by microscopic based CAM assay; type: functional, tissue-based; conditions: Gallus gallus
Outline: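 VEGF/bFGF applied at saturation to a testing disk on the CAM. Compounds at various doses were added to the same disk 8 h later, then incubated 40 h more. Vessels were counted in 5–7 grids at 7.5X. Values are percent of growth-factor-only. IC50 by non-linear regression, 2–3 experiments, 2–5 replicates each.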

Chorioallantoic membrane [15] = assay: Potency index, ratio IC50 for erlotinib to IC50 for test compound for antiangiogenic activity in Leghorn chicken fertilized egg chorioallantoic membrane; type: functional, tissue-based; conditions: Gallus gallus
[16] = target: T2, Vascular endothelial growth factor receptor 2; assay: Potency index, ratio of IC50 for erlotinib to IC50 for test compound for inhibition of VEGFR2 in human U251 cells; type: cell-based; conditions: U-251
[17] = target: T2, Vascular endothelial growth factor receptor 2; assay: Potency index, ratio of IC50 for sunitinib to IC50 for test compound for inhibition of VEGFR2 in human U251 cells; type: cell-based; conditions: U-251
[18] = target: T3, Platelet-derived growth factor receptor beta; assay: Potency index, ratio of IC50 for sunitinib to IC50 for test compound for inhibition of PDGFRbeta in human SH-SY5Y cells; type: cell-based
[19] = target: T1, Epidermal growth factor receptor; assay: Potency index, ratio of IC50 for sunitinib to IC50 for test compound for inhibition of EGFR in human A431 cell; conditions: A-431
[20] = target: T3, Platelet-derived growth factor receptor beta; assay: Potency index, ratio of IC50 for erlotinib to IC50 for test compound for inhibition of PDGFRbeta in human SH-SY5Y cells; type: cell-based

Row | Structure (SMILES) | EC50 [1] [nM] | IC50 (MDA-MB-435) [nM] | Ratio IC50 [2] | IC50 (SK-OV-3 [3]) [nM] | IC50 (SK-OV-3 [4]) [nM] | IC50 (HeLa [5]) [nM] | Ratio IC50 [6] | IC50 (HeLa [7]) [nM] | Ratio [8] | IC50 [9] [nM] | IC50 [10] [nM] | IC50 [12] [nM] | IC50 (A-431) [nM] | IC50 (U-251) [nM] | IC50 (Chorioallantoic membrane [14]) [nM] | other results
1 | COc1ccc(/C=C\c2cc(OC)c(OC)c(OC)c2)cc1O [COMBRETASTATIN A4] | 9.8 | – | – | – | – | – | – | – | – | – | – | – | – | – | – | –
2 | CSc1ccc(N(C)c2ncnc3ccccc23)cc1 | 12.3 | 7.8 | 0.6 | 15.6 | 13.6 | 8.5 | 1.1 | 7.3 | 1.6 | – | – | – | – | – | – | –
3 | COc1ccc(N(C)c2nc(Cl)nc3ccccc23)cc1 | – | – | – | – | – | – | – | – | – | 3.6 | 97.5 | 76.6 | 1.2 | 32.5 | 130000 | inhibition (Bos taurus [11]): 99%; inhibition (Bos taurus [13]): 92%
4 | COc1cccc2cc(N(C)c3nc(Cl)nc4ccccc34)ccc12 | 1.9 | 1.4 | 0.6 | 2.6 | 2.8 | 2.8 | 0.9 | 1.6 | 1.4 | – | – | – | – | – | – | –
5 | COc1ccc(N(C)c2ncnc3ccccc23)cc1 | 8.2 | 7.1 | 0.9 | 14.3 | 10.4 | 8.6 | 1.4 | – | 1.2 | – | – | – | – | – | – | –
6 | COc1ccc2c(c1)CCCN2c1nc(C)nc2ccccc12 | 3 | 1.1 | 1 | 2.2 | 1.5 | 1.2 | 1.5 | 1.2 | 2.7 | 5 | 9.3 | 7.8 | 2.5 | 3.1 | 3100 | Ratio IC50 (Chorioallantoic membrane [15]): 9.4
7 | COc1ccc(N(C)c2nc(C)nc3ccccc23)cc1 [VERUBULIN] | 2.1 | 1.7 | 0.8 | 2.6 | 2.2 | 2 | 1.2 | 1.5 | 1.2 | 2.8 | 8.4 | 5.6 | 0.9 | – | 2800 | Ratio IC50 [16]: 15; Ratio IC50 [17]: 2; Ratio IC50 [18]: 15; Ratio IC50 [19]: 61; Ratio IC50 [20]: 2
8 | COc1ccc2c(c1)CCCN2c1nc(Cl)nc2ccccc12 | 2 | 0.7 | – | 1 | 0.8 | 0.6 | – | – | – | – | 55.2 | 80.6 | 1.8 | 14.8 | 41400 | –
9 | C#Cc1cccc(Nc2ncnc3cc(OCCOC)c(OCCOC)cc23)c1 [ERLOTINIB] | – | – | – | – | – | – | – | – | – | – | – | – | – | – | 3100 | –
10 | COc1ccc2c(c1)CCCN2c1ncnc2ccccc12 | 23.4 | 12.4 | 0.8 | 23.4 | 18.1 | 16.8 | 1.3 | 13.1 | 1.9 | 48.9 | 111 | 54 | 16.3 | 27.8 | – | –
11 | CSc1ccc(N(C)c2nc(C)nc3ccccc23)cc1 | – | – | – | – | – | – | – | – | – | 8.7 | 14.7 | 232 | 2.9 | 4.9 | – | inhibition (Bos taurus [11]): 99%; inhibition (Bos taurus [13]): 91%
12 | CSc1ccc(N(C)c2nc(Cl)nc3ccccc23)cc1 | 2.7 | 2.7 | 0.6 | 3.5 | 3.3 | 5 | 1.1 | 3.2 | 1 | – | – | – | – | – | – | –
13 | COc1cccc2cc(N(C)c3nc(C)nc4ccccc34)ccc12 | 2.4 | 2 | 0.7 | 3.5 | 2.9 | 2.5 | 1.2 | 1.7 | 1.2 | 10.6 | 16.8 | 29.4 | 5.3 | 4.2 | – | inhibition (Bos taurus [11]): 98%; inhibition (Bos taurus [13]): 88%
